Screening data deposited in PubChem by several laboratories.
WT yeast gro inh – growth inhibition of WT yeast, mitochondrial fusion screen; inhibition, % at 10 µM; mitochondrial fusion phenotypic screen, WT strain; AID 1362; 2.1% of 190,000 active; in the data active means inhibition above about 58%; tested in S. cerevisiae
EBV gp42 inh – inhibitors of Epstein-Barr virus glycoprotein 42; 0.42% of 220,000 active; inhibition, % (tested at 21.74 µM); Fluorescence polarization binding assay, mP read-out; in the data active means inhibition above about 50%
p47phox inh – inhibitors of human p47phox binding | AID 1274 | P14598 | inhibition, % at 24.7 µM | p47phox/p22phox peptide binding, fluorescence polarization, 2 h | 0.53% of 220,000 active;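 further: 0% = p47phox with labelled peptide and 100% = labelled peptide alone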
14-3-3 Bad inh – disrupts binding of bovine 14-3-3 zeta to phospho-Bad peptide. TR-FRET 14-3-3zeta/Dy647-pBad peptide displacement, 1 h. inhibition, % at 21.7 µM. 0.71% of 220,000 active. AID 781. P63103;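 active means inhibition above about 70%, limit read from the data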;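 further: 0% = full 14-3-3 plus peptide FRET controls and 100% = background without 14-3-3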
Target sequence (P63103 whole entry, looked up): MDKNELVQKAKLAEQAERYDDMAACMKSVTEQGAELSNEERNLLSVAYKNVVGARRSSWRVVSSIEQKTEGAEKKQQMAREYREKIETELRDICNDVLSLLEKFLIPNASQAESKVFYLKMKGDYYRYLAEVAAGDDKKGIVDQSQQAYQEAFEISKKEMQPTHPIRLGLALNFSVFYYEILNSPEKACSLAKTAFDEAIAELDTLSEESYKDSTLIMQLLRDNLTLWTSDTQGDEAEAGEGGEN
eIF4E 4G PPI – inhibitors of eIF4E and eIF4G interaction in translation initiation; TR-FRET eIF4E-eIF4GI(517-606) binding, 2 h; 0.37% of 220,000 active; inhibition, % at 21.7 µM;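 further: 0% = full FRET control wells and 100% = background wells lacking eIF4GI fragment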
RBBP9 inhibitor – human RBBP9 hydrolase inhibition; O75884; recombinant RBBP9, FP-Rh probe fluorescence polarization; inhibition, % at 7.94 µM; 0.2% of 220,000 active; AID 1515;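 active means inhibition above the campaign mean of all tested compounds plus 3 SD, cut at about 14% in these data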;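 further: plate controls were DMSO wells with RBBP9 for no effect and wells lacking RBBP9 protein for full effect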
Target sequence (O75884 whole entry, looked up): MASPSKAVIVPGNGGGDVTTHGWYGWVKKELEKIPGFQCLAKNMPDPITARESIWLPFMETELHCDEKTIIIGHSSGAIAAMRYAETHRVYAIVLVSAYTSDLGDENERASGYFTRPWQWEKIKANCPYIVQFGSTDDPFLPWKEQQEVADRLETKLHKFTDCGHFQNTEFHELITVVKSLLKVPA
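Test system: recombinant human RBBP9. Quantity: 2.5 µM RBBP9 dispensing solution, before mixing. Detection: FP readout at 525/598 nm. Reagent: Serine-hydrolase probe FP-Rh, 375 nM pre-mixing. Measure: % inhibition. Control set: DMSO-treated enzyme wells and wells lacking RBBP9. Buffer or medium: Tris-NaCl-Pluronic buffer, pH 8.0. Times: preincubation 30 min plus labeling 45 min at 25 °C.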
Starred values were filed as active, the others as inactive; · = not tested or not shown; [ ] = another dose, or the depositor's remark. The list is not random: actives were taken first. Their share in the collection is about 3.7%.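 How the source made its calls, unless noted: active means inhibition above about 30% (limit read from the data); inactive means the rest.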

SMILES	WT yeast gro inh	EBV gp42 inh	p47phox inh	14-3-3 Bad inh	eIF4E 4G PPI	RBBP9 inhibitor
O=C(NCCCn1ccnc1)/C(=C\c1cccnc1)NC(=O)c1cccc(Br)c1	1	1	1	1	-7	3
Cc1ccc(/C=C/c2nc3ccccc3s2)s1	39	-84	-40	78*	1	4
COc1cccc(-n2nc3c(=O)n(Cc4ccccc4Cl)nc(C)c3c2C)c1	2	-4	84*	0	9	-8
COc1ccc2nc(Nc3ccccc3)sc2c1	29	12	-2	-14	0	-3
CC1=CC(=C2C(=O)c3ccccc3C2=O)C=C(C)N1C	10	2	-9	-8	-3	4
COC(=O)[C@H](CC(C)C)NC(=O)N1CCC(C)CC1	·	-4	-5	-2	2	9
CCC(NC(=O)c1ccccc1NC(=O)c1ccccc1)C(=O)OC (stereo not drawn)	77*	2	0	-8	-3	-4
CC1=CC(C)(C)Nc2ccc(C)cc21	25	-2	-5	81*	6	-3
COc1cccc2c1OC1(C)CC2NC(=O)N1Cc1ccccc1 (stereo not drawn)	10	-12	-5	-1	0	10
CC1(C)CC(N2CCN(CCO)CC2)=CC(=S)N1	·	-10	-7	-2	-1	6
CCCn1nnc(NC(=O)/C=C/c2ccc(C(C)C)cc2)n1	·	-11	-3	-3	-1	-7
COc1ccc(N=c2cc(-c3ccc(OC)cc3)oc3ccccc23)cc1	76*	4	-3	0	7	1
CC(/C=N/n1c(C2CCCCC2)n[nH]c1=S)=C\c1ccccc1	89*	12	-12	-5	3	-7
Cc1ccc(CN2CCN(/N=C/c3ccc(Cl)c([N+](=O)[O-])c3)CC2)cc1	64*	15	6	-6	-4	-11
Cc1cccc(-n2c(SCC(=O)NCc3ccc4c(c3)OCO4)nc3ccccc3c2=O)c1	-8	-26	-17	-7	-3	-4
CCCC(C)NCC(=O)Nc1ccccc1-c1ccccc1 (stereo not drawn)	4	10	-19	72*	-7	-7
O=C(c1cc2ccccc2c(=O)o1)N1CCc2ccccc2C1	13	-19	-12	-9	2	-5
Cn1cc(Br)c(-c2cccc(N3C(=O)CCCC3=O)c2)n1	·	-4	-3	-3	3	-8
CC1(C(=O)OCc2cc(=O)n3cc(Br)ccc3n2)CC1(Cl)Cl (stereo not drawn)	-3	-25	-5	-6	4	1
Cc1c(C(=O)N2CCC(C)CC2)sc2ncnc(N(C)c3ccccc3)c12	88*	2	-6	4	-5	-2
O=C(NNC(=O)c1cccnc1)NC1CCCCC1	3	7	-5	-1	0	-4
CCC(=O)NC(Nc1sc2c(c1C(=O)OC)CCC2)C(Cl)(Cl)Cl (stereo not drawn)	43	0	-6	-16	5	-11
C=CCn1c(=O)/c(=C/c2cc(OC)c(OC)c(OC)c2)s/c1=C(/C#N)c1nc2ccccc2n1C	10	96*	-35	3	-3	5
CC(NC(=O)c1ccccc1Cl)C1COc2ccccc2O1 (stereo not drawn)	-21	-21	-10	10	2	-6
CSc1cccc(NC(=S)N(CCCN2CCC(C)CC2)Cc2cccs2)c1	14	1	-14	-11	-4	3
SMILES	WT yeast gro inh	EBV gp42 inh	p47phox inh	14-3-3 Bad inh	eIF4E 4G PPI	RBBP9 inhibitor
S=c1nc(-c2sccc2OCc2ccc(Cl)cc2Cl)[nH][nH]1	64*	9	-2	-7	0	-15
O=C(Nc1nc(-c2ccccc2)cs1)c1ccco1	·	14	-15	10	66*	-15
COc1ccc(N2C(=O)C(CN3CCCCC3)C2c2ccccc2)cc1 (stereo not drawn)	5	-13	-9	89*	0	-5
COc1ccc(-c2csc(NC(=O)c3ccco3)n2)cc1	21	-5	-25	8	5	-8
Cc1ccc(/C=C/C(=O)N2CCC(Cc3ccccc3)CC2)cc1	67*	-3	-7	-10	2	-7
CN(C)CC(C(=O)c1ccccc1)c1ccccc1 (stereo not drawn)	77*	-5	-7	20	-11	-13
C=CCN(CC=C)CCOc1cccc(Oc2ccccc2)c1	50	-4	4	39	-2	-3
COc1ccc(/C=N/NC(=S)SC)cc1OC	61*	-14	-24	-25	-3	-2
CC1=C(OC(=O)c2ccccc2)C(C)(C)C(c2ccc(Br)cc2)OC1=O (stereo not drawn)	66*	-19	-10	58	-9	-12
Cc1ccc(NC2=Nc3ccccc3N3C2=Nc2c(c(C)nn2-c2ccccc2)C3c2ccc(O)c(O)c2)cc1 (stereo not drawn)	0	78*	-7	-12	7	-26
O=C(O)CSc1ccccn1	-1	6	-8	9	33*	-5
CCCCNC(=S)Nc1cc([N+](=O)[O-])ccc1C	18	2	-6	-31	3	-1
COc1ccc(N2Cc3ccccc3C2=NC(=O)c2cncc(Br)c2)cc1	12	-10	-17	-7	0	-4
O=C(COc1ccccc1Br)NCCc1nc2ccccc2[nH]1	3	4	-13	-10	-1	-7
Cc1ccccc1NC(=O)CCC(=O)OCC(=O)c1cccc([N+](=O)[O-])c1	2	-14	32*	-2	6	-1
CCOC(=O)CSc1nnc(NC(=O)c2cc([N+](=O)[O-])cc([N+](=O)[O-])c2)s1	6	-15	36*	11	-3	-4
c1ccc(CSc2nnc(-c3ccco3)n2Cc2ccco2)cc1	21	-3	-19	-11	-5	-10
O=C(Nc1c2c(nc3ccccc13)CCCC2)c1cccc([N+](=O)[O-])c1	-5	-10	-16	-9	4	-12
O=C(CCc1nnc(-c2ccccc2)o1)c1ccc(Cl)cc1	·	-6	-8	-5	2	-3
COc1ccc(-c2nc(CS(=O)CC(=O)NCc3cccnc3)c(C)o2)cc1 (stereo not drawn)	-3	136*	-7	11	0	-6
